Results as given in ChEMBL document CHEMBL1817592, “Triazoles as γ-secretase modulators” (Bioorg Med Chem Lett, 2011).

Experiments:
Assay type in all cases: ADME, organism-based
[1] = Plasma clearance in Sprague-Dawley rat at 1 mg/kg, iv and 2 mg/kg, po
In short: (§1)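 SD rat pharmacokinetics: 1 mg/kg iv and 2 mg/kg po. Plasma clearance and Vd were determined. Half-life came from the iv arm.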

[2] = Volume of distribution at steady state in Sprague-Dawley rat at 1 mg/kg, iv and 2 mg/kg, po; settings: in vivo, read-out: Vdss; in short: as §1
[3] = Oral bioavailability in Sprague-Dawley rat at 2 mg/kg; settings: in vivo; in short: as §1
[4] = Drug level in Sprague-Dawley rat brain at 100 mg/kg, po after 6 hrs; set-up: dose 100 mg/kg, route oral; settings: read-out: Drug uptake
In short: (§2)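 SD rats given a single 100 mg/kg oral dose, n=5. Plasma and whole brain were taken 6 h later. Drug concentrations were measured in both, the brain-to-plasma ratio was derived from them, and whole-brain Aβ42 was reported as percent change.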

[5] = tested on: Rattus norvegicus; assay: Dose normalized AUC (0 to 24 hrs) in Sprague-Dawley rat at 2 mg/kg, po; set-up: dose 2 mg/kg, route oral; settings: in vivo
In short: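 Sprague–Dawley rats dosed orally at 2 mg/kg, alongside a separate 1 mg/kg iv arm. Plasma exposure was followed over 0–24 h after the oral dose. AUC was normalized to dose and expressed as μM h kg/mg.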

[6] = Plasma concentration in Sprague-Dawley rat at 100 mg/kg, po after 6 hrs; set-up: dose 100 mg/kg, route oral; in short: as §2
[7] = Ratio of drug level in brain to plasma in Sprague-Dawley rat at 100 mg/kg, po after 6 hrs; set-up: dose 100 mg/kg, route oral; settings: read-out: BPR; in short: as §2
[8] = Half life in Sprague-Dawley rat at 1 mg/kg, iv; set-up: dose 1 mg/kg, route intravenous; settings: in vivo; in short: as §1
[9] = Plasma concentration in Sprague-Dawley rat at 60 mg/kg, po after 6 hrs; set-up: dose 60 mg/kg, route oral
In short: (§3)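 Single 60 mg/kg oral dose in SD rats. Plasma and brain drug exposure and central Aβ42 were assessed 6 h post-dose.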

[10] = Drug level in Sprague-Dawley rat brain at 60 mg/kg, po after 6 hrs; set-up: dose 60 mg/kg, route oral; settings: read-out: Drug uptake; in short: as §3

SMILES | clearance [1] | Vd [2] | bioavailability [3] | concentration at 6 h [4] | AUC/dose [5] | concentration at 6 h [6] | Kp at 6 h [7] | half-life [8] | concentration at 6 h [9] | concentration at 6 h [10]
COc1cc(-c2cn(Cc3ccc(C(C)(C)C)cc3)nn2)ccc1-n1cnc(C)c1 | 24 mL/min/kg | 7.1 L/kg | 41% | 56 µM | 1.4 µM·kg·h/mg | 47 µM | 1.2 | 462 min | – | –
COc1cc(-c2cn(Cc3ccc(-c4nc5ccccc5o4)cc3)nn2)ccc1-n1cnc(C)c1 | 13.7 mL/min/kg | 2.8 L/kg | 49% | – | 2.6 µM·kg·h/mg | – | – | 324 min | 40 µM | 9.4 µM
